According to ChEMBL document CHEMBL4513216, “Probing the Open Global Health Chemical Diversity Library for Multistage-Active Starting Points for Next-Generation Antimalarials” (ACS Infect Dis, 2020):

Experiment: Toxicity liver stage against HepG2, at 10uM
Format: cell-based
Design: test concentration 10 uM, cell line HepG2-A16-CD81EGFP
Settings: human, HepG2-A16-CD81EGFP cells; read-out: INHIBITION
In short: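 Uninfected HepG2-A16-CD81EGFP cells, 3 × 10^3 per well, 1536-well, plated on prespotted compound at 10 μM final, parasite-free screening media added to match infected plates; puromycin 10 μM positive, DMSO 0.5% negative; run in parallel with 48 h PbLuc assay at 37 °C, 5% CO2; viability by CellTiter-Glo luminescence, normalized to controls.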

Structure (SMILES) | cytotoxicity at 10 µM [%]
COc1ccc(Cl)cc1C(=O)NCc1cnn(C)c1C | 6.81
CCC(CC)C(=O)N1CCN(Cc2nc3ccccc3c(=O)[nH]2)CC1 | -17.6
CN(Cc1ccccc1C(F)(F)F)C(C(N)=O)c1ccccc1 (configuration not stated) | 13.2
COC(=O)c1ccc(NC(=O)CCNCc2ccco2)cc1 | -3.64
CNC(=O)c1cc(C)n(-c2ccccc2)n1 | -0.142
CC1=Nc2c(c(=O)[nH]n2C2CCCCC2)C(c2ccc(C(=O)O)cc2)S1 (configuration not stated) | -7.92
Cc1nc(C(=O)N2CCN(S(=O)(=O)N(C)C)CC2)c(-c2ccccc2)s1 | 3.67
CC(C)Oc1ccc(C(=O)N2CCCSCC2CN(C)C)cc1 (configuration not stated) | 9.9
Cc1ccc(S(=O)(=O)N2CCC(S(C)(=O)=O)CC2)cc1C | 2.59
N#Cc1cccc(N2CCCC3(CN(C(=O)NC4CC4)CCO3)C2)c1 (configuration not stated) | 12.1
CC(C)C(=O)N1CCC12CCCN(C(=O)c1ccccc1)C2 (configuration not stated) | 6.8
COCC(=O)N1CCn2c(Cn3cncn3)cnc2C1C (configuration not stated) | 0.53
O=C(Nc1cccnc1)c1nn(C2CCS(=O)(=O)C2)c2c1CCCC2 (configuration not stated) | 7.41
COc1ccc(C2CC(=O)Nc3nc(N4CCOCC4)sc32)c(OC)c1 (configuration not stated) | 53.8
CN(C)CC1CSCCCN1C(=O)c1ccc(C(C)(C)C)cc1 (configuration not stated) | 6.25
Cn1ncc(C(=O)N2CCN(C(=O)c3ccco3)CC2)c1Cl | 2.88
Cc1ccc(C)c(NC(=O)c2n[nH]c(-n3cnnc3)n2)c1 | 3.43
Cc1cncc(C2CCN(Cc3cnc(C)nc3)CC2)n1 | 5.38
Clc1ccc(OCCc2cc(C3CCN(c4ncccn4)C3)n[nH]2)cc1 (configuration not stated) | 7.45
Cn1ccc(C(=O)N2CCCC2c2[nH]ncc2C(N)=O)n1 (configuration not stated) | 15.3
NC(=O)CN1CCCCC1c1nc(N)ncc1-c1cccc(F)c1 (configuration not stated) | -13.5
Cc1cc(N(C)C)nc(C2(C)CCCN2C(=O)c2ccn(C)n2)n1 (configuration not stated) | -1.06
O=C(N1CCCCC1)N1CCCC1c1nnc2n1CCNC2 (configuration not stated) | 13.6

Structure (SMILES) | cytotoxicity at 10 µM [%]
Cc1cc(C2CCCN2Cc2nc(-c3ccco3)no2)on1 (configuration not stated) | 7.53
CC1COc2ccccc2N1C(=O)c1cscn1 (configuration not stated) | 11.5
COc1ccc(CNC(C)c2cnn(C)c2)cc1OC1CCCC1 (configuration not stated) | -0.734
CS(=O)(=O)Cc1cccc(CNS(=O)(=O)c2ccc(F)c(F)c2)c1 | 1.33
Cc1nnc(CNC(C)c2cc(C)c(F)c(C)c2)s1 (configuration not stated) | -3.7
Cc1nc(CN2CCCN(CC(=O)N(C)CCC#N)CC2)no1 | 6.28
COCc1cccc(NCc2cccnc2)c1 | 4.16
CCc1nc(CN(C)C2CCN(Cc3ccc(Cl)s3)C2)no1 (configuration not stated) | 9.41
O=C(c1cn(-c2ccccc2C(F)(F)F)nn1)N1CCSCC1 | -0.111
CC(NC(=O)NCCCn1cccn1)c1ccncc1 (configuration not stated) | 15.3
CC(C)CCN1CCN(C(=O)c2cccnc2-n2cncn2)CC1 | 6.37
CCc1cc(NCc2cccnc2N2CCCCC2)n2ncnc2n1 | 10.5
NC(=O)C1CCN(CCc2ccc(NCc3ccsc3)cc2)CC1 | 0.867
Cc1noc(C)c1CN(C)Cn1nccc1-c1cccnc1 | -0.532
O=C(NCC1CCN(c2ccncc2)CC1)C(O)c1ccccc1 (configuration not stated) | 8.15
Cc1cccc(N2CCC(NCc3cnc(C4CCC4)s3)CC2)n1 | 6.08
CC(C)=CCN1CCN(C(C)c2cccnc2)CC1 (configuration not stated) | -2.65
COCCN(CCOC)c1ncccc1Cl | 3.94
Cc1cc(S(=O)(=O)NCC(C)(O)CN(C)C)c(F)cc1F (configuration not stated) | 10
CCC(C)(COc1ncccc1Cl)NCC(=O)Nc1ccc(Br)cn1 (configuration not stated) | -2.89
CC(C)n1cnnc1C1CCCN(S(=O)(=O)c2c[nH]cn2)C1 (configuration not stated) | -6.6
CCc1nn(C)c2[nH]nc(NC(=O)c3cccnc3NC(C)C)c12 | 3.07
Cc1cnn(C2CN(CC(O)Cn3cccn3)C2)c1 (configuration not stated) | 9.12

Structure (SMILES) | cytotoxicity at 10 µM [%]
Cc1ccc(C)n1-c1c(C(=O)NCC(c2ccsc2)N(C)C)cnn1C (configuration not stated) | 17.1
COc1ccc(C(C)NCc2cnnn2C)cc1F (configuration not stated) | -9.72
O=C(CSCc1ccccn1)N(Cc1ccsc1)C1CC1 | -9.8
CCC(C)(NCC(=O)N(c1ccccc1)C(C)C)c1nc(C)cs1 (configuration not stated) | 10.9
CC(C)c1cc(C(=O)N2CCN(Cc3ccsc3)CC2)n[nH]1 | 0.0711
CN(Cc1cnccn1)C(=O)c1ccnc(OC2CCC2)c1 | 0.0711
CCN1Cc2ccccc2CC2(CCN(C(=O)N(C)C)CC2)C1=O | 8.3
Cc1occc1C(=O)N1CCC2(CCC2NC(=O)c2ccn(C)c2)CC1 (configuration not stated) | -1.75
Cc1ccc(CN2CC[C@H]3OCC[C@@H](c4nc(C)no4)[C@H]3C2)cc1 | -6.95
COc1ccc(CN(CC2CCCO2)C(=O)CN2CCOC2=O)cc1 (configuration not stated) | -1.39
CCc1nc(C)c(CC(=O)N2CCC3(CC2)OCCCC3O)c(=O)[nH]1 (configuration not stated) | 9.16
Cc1ccc(C2(O)CCN(Cc3nnc(-c4cccnc4)o3)CC2)nc1 | -7.77
O=C(NCc1nnc2n1CCCC2)c1cn(-c2ccccc2)nn1 | -2.12
CCc1[nH]c2ccc(CNC(=O)c3cnc(N)nc3C)cc2c1C | -3.56
CC(C)=CCN1C[C@@H]2CN(C(=O)c3ccc(CO)cc3)C[C@]2(C(=O)O)C1 | 2.21
Cc1cc(C)c2c(NCC3(O)CCCCC3)ncnc2n1 | -7.13
Cc1ccc(CSc2nc(N)cc(NCCC(=O)N3CCCC3)n2)cc1 | 1.87
CN(Cc1ccsc1)Cc1nc(-c2ccncc2)no1 | 1.93
CN(C)CC1(O)CCN(C(=O)c2ccc(-n3cccn3)cc2Cl)C1 (configuration not stated) | -0.662
Cc1csc2c(=O)n(C(C)Cc3cccnc3)cnc12 (configuration not stated) | 9.98
CC(NS(C)(=O)=O)C(=O)N(C)Cc1cnn(-c2ccc(F)cc2)c1 (configuration not stated) | -7.94
CCOCCN1CCC=C(C2c3nc[nH]c3CCN2C(C)=O)C1 (configuration not stated) | -3.67
C[C@@H](N)C(=O)N1CCC(c2[nH]ncc2-c2ccccc2)CC1 | -3.81

Structure (SMILES) | cytotoxicity at 10 µM [%]
CSCC[C@@H](CO)Nc1ccc(-c2nc(-c3ccccc3C)no2)cn1 | 3.77
CCN1CCc2[nH]cnc2C12CCN(C(=O)CCCn1cncn1)CC2 | -19.2
O=C(Cc1cccc(O)c1)N1CCCC(OCc2cccnc2)C1 (configuration not stated) | 1.5
COc1ccc(-c2nc3c([nH]2)CCNC3C(=O)O)c2ccc(C)nc12 (configuration not stated) | 0.562
c1ccc(C2CCCN2C2CSCCSC2)nc1 (configuration not stated) | -3.77
CCC(Nc1cccc(OC)c1)C(=O)NCc1nc(C)cc(=O)[nH]1 (configuration not stated) | 4.91
CC(C)CN1CCCn2nc(CNC(=O)OCc3ccccc3)cc2C1 | 1.04
CNC(=O)C1CC(=O)N(c2cccc(F)c2)C1 (configuration not stated) | 4.61
O=C(O)CC[C@@H]1CN(c2ccncc2)CC[C@@H]1N1CCOCC1 | 0.0482
CC(Cn1cccn1)n1cnc2cccc(Cl)c2c1=O (configuration not stated) | -5.41
CCC(C(=O)NCc1ccncc1)N(c1cccc(C)c1)S(C)(=O)=O (configuration not stated) | -5.88
CC(C)C(=O)NCCNc1nccc(-c2cc(C(=O)O)ccn2)n1 | -24
CN(C)CC1(O)CCN(S(=O)(=O)c2ccc(F)cc2)C1 (configuration not stated) | -3.09
Cc1csc2c(=O)n3c(nc12)CCN(C(=O)c1cccnc1)CC3 | -2.09
O=C(NC(Cc1ccsc1)c1nccs1)C1CCOCC1 (configuration not stated) | 1.9
CCn1cnnc1CNC(=O)N1CCN(c2ccc(OC)cc2)CC1 | -1.62
Cc1ccccc1OCCCC(=O)N1CCCC(n2cncn2)C1 (configuration not stated) | -4.36
Cc1cc(CN2CCN(C(=O)NC(C)Cn3ccnc3)CC2)on1 (configuration not stated) | -7.42
CC(NC(=O)NCc1ccoc1)c1ccc2c(c1)CCC(=O)N2 (configuration not stated) | -1.12
OCCn1cc(CN2CCN(CCOc3ccccc3F)CC2)cn1 | -5.72
CCc1nc(C2CCCN(C(=O)c3cccc4c3ccn4C)C2)no1 (configuration not stated) | -14.4
Cn1cnc2c1CCN(Cc1ccc(C(=O)N3CCCC3)cc1)C2 | -8.62
COc1ccsc1C(=O)N1CCCC(n2nc(C)nc2C)C1 (configuration not stated) | -3.69

Structure (SMILES) | cytotoxicity at 10 µM [%]
Cc1cccc(C2(CNC(=O)CCN3C(=O)CCC3=O)CCCC2)c1 | -7.59
Cc1cc(C2CCCN(CCCNS(C)(=O)=O)C2)n[nH]1 (configuration not stated) | -5.2
c1ccc(Cn2cncn2)c(CNCC2CNc3ccnn3C2)c1 (configuration not stated) | -3.61
Cc1cc(C)n(C2CCCN(C(=O)c3c(C)c(C)n[nH]c3=O)C2)n1 (configuration not stated) | 3.18
CCn1cnnc1CNC(=O)N(C)Cc1ccc(F)c(F)c1 | -11.4
Cc1ccccc1CN1CCCN(C2CCOC2=O)CC1 (configuration not stated) | -3.09
COc1ccccc1CNC(=O)N1CCCC(NS(C)(=O)=O)C1 (configuration not stated) | 5.05
Cc1ccc(-c2nc(CN3CCn4c(nnc4C4CC4)C3)cs2)o1 | -0.215
Cc1sc2c(C3CCCNC3)nc(Nc3cccc(F)c3)n2c1C (configuration not stated) | 1.24
COc1nc2cc(C)ccc2cc1CN(C)Cc1cc(C)[nH]n1 | 4.3
CN(C)CC1COCCN1C(=O)C1(c2cccs2)CCCC1 (configuration not stated) | -9.52
CN(C)CCOCc1nnc2n1CCN(CC1CC1)CC2 | -4.87
CCOCC1CN(C(=O)c2cc(C)oc2C)Cc2c1cnn2C (configuration not stated) | 9.64
CNC(=O)COC1COC2(CCN(c3cnccn3)CC2)C1 (configuration not stated) | -8.44
CN(C)CCN1CCCC12CCCN(Cc1ccco1)C2 (configuration not stated) | 10.3
O=S(=O)(NC1CCC12CCN(CC1CCOCC1)CC2)c1ccccc1 (configuration not stated) | -1.34
Cc1oncc1C(=O)NCc1cc(=O)n2c(n1)CN(CC1CC1)CCC2 | -4.5
CN1CCN(Cc2cn3c(n2)CNCC3)CC1 | 7.85
Cc1ccc(N2CCC3(CCN(C(=O)c4ccsc4)C3)CC2)nn1 | -0.0395
CCN1CCN(c2nc3cn(-c4cnn(CC)c4)c(=O)c-3c[nH]2)CC1 | 4.01
